Drawing on ChEMBL document CHEMBL1124758, “Renin inhibitory peptides. A beta-aspartyl residue as a replacement for the histidyl residue at the P-2 site” (J Med Chem, 1990), this text covers IC50 for 14 compounds.

The target of the experiment is T1, Renin (Homo sapiens, UniProt P00797).
T1 sequence (P00797 whole entry): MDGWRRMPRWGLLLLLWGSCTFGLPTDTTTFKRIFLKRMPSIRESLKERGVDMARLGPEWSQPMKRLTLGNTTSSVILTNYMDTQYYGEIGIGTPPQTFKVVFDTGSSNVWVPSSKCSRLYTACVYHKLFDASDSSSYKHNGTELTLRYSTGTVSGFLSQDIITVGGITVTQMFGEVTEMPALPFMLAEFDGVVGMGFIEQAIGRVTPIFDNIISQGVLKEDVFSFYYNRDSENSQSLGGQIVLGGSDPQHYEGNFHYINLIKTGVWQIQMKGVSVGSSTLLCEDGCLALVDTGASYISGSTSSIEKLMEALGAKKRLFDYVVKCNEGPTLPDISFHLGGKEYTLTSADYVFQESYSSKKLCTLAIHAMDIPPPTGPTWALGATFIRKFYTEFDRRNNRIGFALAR
The experiment can be described thus: Inhibition of human plasma renin at pH 6. Type of experiment: cell-free. Put shortly:
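Human plasma incubated with phenylmethanesulfonyl fluoride and maleate buffer (pH 6.0) plus peptide in 1% Tween 80/water vehicle, 90 min at 37 °C, for angiotensin I generation. Angiotensin I measured by radioimmunoassay kit. Percent inhibition from plasma renin activity versus control tubes. IC50 estimated from semilog plot of three or four peptide concentrations.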
As for `CC[C@@H](C)CNC(=O)[C@@H](NC(O)[C@@H](CC(=O)[C@H](CC(=O)O)NC(=O)COc1ccccc1)CC1CCCCC1)C(C)C` (some centres undefined), the half-inhibitory concentration (IC50) stood at 5.2 nM.
The figure for `CC[C@@H](C)[C@H](NC(=O)[C@@H](CC(O)[C@H](CC(C)C)NC(=O)C(CC(=O)O)NC(=O)Cc1ccccc1)C(C)C)C(=O)N(C)c1ccccn1` (stereo in doubt) is 17 nM.
As for `CC[C@@H](C)[C@H](NC(=O)[C@@H](CC(O)[C@H](CC(C)C)NC(=O)[C@H](Cc1c[nH]cn1)NC(=O)Cc1ccccc1)C(C)C)C(=O)N(C)c1ccccn1` (some centres undefined), the figure is 220 nM.
The figure for `CC[C@@H](C)[C@H](NC(=O)[C@@H](CC(O)[C@H](CC1CCCCC1)NC(=O)[C@@H](CC(=O)O)NC(=O)Cc1ccccc1)C(C)C)C(=O)N(C)c1ccccn1` (some centres undefined) is 2 nM.
Consider `CC[C@@H](C)CNC(=O)[C@@H](CC(O)[C@H](CC(C)C)NC(=O)[C@@H](CC(=O)O)NC(=O)COc1ccccc1)C(C)C` (some centres undefined), for which the IC50 amounted to 20 nM.
The figure for `CC[C@@H](C)CNC(=O)[C@@H](CC(O)[C@H](CC(C)C)NC(=O)C(C(=O)COc1ccccc1)C(O)C(=O)O)C(C)C` (some centres undefined) is 2.2 nM; for `CC[C@@H](C)[C@H](NC(=O)[C@@H](CC(O)[C@H](CC(C)C)NC(=O)[C@H](Cc1c[nH]cn1)NC(=O)COc1ccccc1)C(C)C)C(=O)N(C)c1ccccn1` (some centres undefined) it is 8.5 nM.
In turn, `CC[C@@H](C)[C@H](NC(=O)[C@@H](CC(O)[C@H](CC(C)C)NC(=O)C(C(=O)Cc1ccccc1)C(O)C(=O)O)C(C)C)C(=O)N(C)c1ccccn1` (some centres undefined) showed a concentration for half-maximal inhibition (IC50) of 1.2 nM.
The compound `CC[C@@H](C)[C@H](NC(=O)[C@@H](CC(O)[C@H](CC(C)C)NC(=O)[C@@H](CC(=O)O)NC(=O)COc1ccccc1)C(C)C)C(=O)N(C)c1ccccn1` (some centres undefined) gave an IC50 of 1.9 nM.
In turn, `CC[C@@H](C)CNC(=O)[C@@H](CC(O)[C@H](CC(C)C)NC(=O)C(C(=O)Cc1ccccc1)C(O)C(=O)O)C(C)C` (some centres undefined) registered an IC50 of 6 nM.
The figure for `CC[C@@H](C)[C@H](NC(=O)[C@@H](CC(O)[C@H](CC(C)C)NC(=O)C(C(=O)COc1ccccc1)C(O)C(=O)O)C(C)C)C(=O)N(C)c1ccccn1` (some centres undefined) is 0.7 nM; for `CC[C@@H](C)[C@H](NC(=O)[C@@H](CC(O)[C@H](CC(C)C)NC(=O)[C@@H](CC(=O)O)NC(=O)Cc1ccccc1)C(C)C)C(=O)N(C)c1ccccn1` (some centres undefined) it is 3.5 nM; for `CC[C@@H](C)[C@H](NC(=O)[C@@H](CC(O)[C@H](CC1CCCCC1)NC(=O)[C@@H](CC(=O)O)NC(=O)COc1ccccc1)C(C)C)C(=O)N(C)c1ccccn1` (some centres undefined) it is 0.34 nM.
The figure for `CC[C@@H](C)CNC(=O)[C@@H](CC(O)[C@H](CC1CCCCC1)NC(=O)C(C(=O)COc1ccccc1)C(O)C(=O)O)C(C)C` (some centres undefined) is 3.6 nM.

The IC50 is the point on the concentration scale where inhibition reaches its midpoint. Low readings indicate higher potency, high ones lower potency.
